Source: the M2OR odorant receptor database
Where a chain is given by its changes, count along the chain named.

How the values were obtained:
Settings in all cases: stereoisomer not certain
A0A140T8K4 = system: T1, A0A140T8K4
T1 sequence (whole entry): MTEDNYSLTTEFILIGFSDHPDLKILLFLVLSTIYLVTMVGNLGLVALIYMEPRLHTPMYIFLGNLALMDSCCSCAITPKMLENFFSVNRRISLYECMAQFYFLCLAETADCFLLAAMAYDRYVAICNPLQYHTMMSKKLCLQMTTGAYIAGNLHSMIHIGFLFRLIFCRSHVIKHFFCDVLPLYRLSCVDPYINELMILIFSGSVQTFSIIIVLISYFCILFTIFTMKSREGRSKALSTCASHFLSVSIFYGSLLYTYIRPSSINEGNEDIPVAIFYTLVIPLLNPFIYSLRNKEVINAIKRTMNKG
Method in brief: (§1)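 Each entry records the cell line, G-protein, co-transfected protein and tags used. Methods varied with the source, often transient luciferase assays in mammalian cell lines. A receptor–molecule pair is called responsive (active) if the original authors judged its signal statistically different from baseline and non-responsive (inactive) otherwise.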

A0A2J8MY22 = system: T2, A0A2J8MY22
T2 sequence (whole entry): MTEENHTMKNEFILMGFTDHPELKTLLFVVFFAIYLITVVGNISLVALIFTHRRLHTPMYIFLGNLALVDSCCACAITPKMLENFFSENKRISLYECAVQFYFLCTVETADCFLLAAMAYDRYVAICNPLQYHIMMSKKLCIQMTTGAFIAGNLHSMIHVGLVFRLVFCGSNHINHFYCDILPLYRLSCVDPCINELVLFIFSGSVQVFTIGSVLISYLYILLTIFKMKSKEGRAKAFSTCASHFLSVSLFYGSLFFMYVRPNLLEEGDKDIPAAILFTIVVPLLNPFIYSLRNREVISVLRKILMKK
Method in brief: as §1

A0A2R8ZIW4 = system: T3, A0A2R8ZIW4
T3 sequence (whole entry): T2 sequence (whole entry) with V39I, I280V
Method in brief: as §1

A0A3Q7SVK8 = system: T4, A0A3Q7SVK8
T4 sequence (whole entry): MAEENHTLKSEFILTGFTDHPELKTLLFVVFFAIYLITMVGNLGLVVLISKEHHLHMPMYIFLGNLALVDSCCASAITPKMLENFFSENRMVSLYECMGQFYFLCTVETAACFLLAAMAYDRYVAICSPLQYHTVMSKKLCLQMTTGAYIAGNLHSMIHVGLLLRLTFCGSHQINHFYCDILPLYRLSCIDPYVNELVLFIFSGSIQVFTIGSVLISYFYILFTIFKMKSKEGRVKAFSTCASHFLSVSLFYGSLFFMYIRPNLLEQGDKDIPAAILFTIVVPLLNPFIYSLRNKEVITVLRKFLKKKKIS
Method in brief: as §1

A0A6P3DZI2 = system: T5, A0A6P3DZI2
T5 sequence (whole entry): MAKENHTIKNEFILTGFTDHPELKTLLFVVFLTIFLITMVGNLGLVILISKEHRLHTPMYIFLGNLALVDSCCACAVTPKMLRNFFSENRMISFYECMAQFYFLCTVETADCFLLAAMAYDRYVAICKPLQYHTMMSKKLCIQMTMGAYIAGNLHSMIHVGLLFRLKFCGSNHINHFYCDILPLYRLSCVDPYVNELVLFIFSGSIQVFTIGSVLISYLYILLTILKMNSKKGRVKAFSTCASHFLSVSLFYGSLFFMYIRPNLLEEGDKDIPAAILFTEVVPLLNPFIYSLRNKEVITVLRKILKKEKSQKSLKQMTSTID
Method in brief: as §1

A0A6P6H1F7 = system: T6, A0A6P6H1F7
T6 sequence (whole entry): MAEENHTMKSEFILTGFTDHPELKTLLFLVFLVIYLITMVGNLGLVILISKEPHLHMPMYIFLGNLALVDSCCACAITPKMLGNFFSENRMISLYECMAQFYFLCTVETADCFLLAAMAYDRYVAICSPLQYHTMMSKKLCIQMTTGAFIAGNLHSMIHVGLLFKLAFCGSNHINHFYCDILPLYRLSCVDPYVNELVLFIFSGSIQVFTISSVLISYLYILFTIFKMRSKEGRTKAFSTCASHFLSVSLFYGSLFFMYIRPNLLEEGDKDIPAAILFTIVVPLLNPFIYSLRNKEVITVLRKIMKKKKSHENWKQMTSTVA
Method in brief: as §1

O10A2 H43R H207R K258T = system: T7, O10A2 H43R H207R K258T
T7 sequence (whole entry): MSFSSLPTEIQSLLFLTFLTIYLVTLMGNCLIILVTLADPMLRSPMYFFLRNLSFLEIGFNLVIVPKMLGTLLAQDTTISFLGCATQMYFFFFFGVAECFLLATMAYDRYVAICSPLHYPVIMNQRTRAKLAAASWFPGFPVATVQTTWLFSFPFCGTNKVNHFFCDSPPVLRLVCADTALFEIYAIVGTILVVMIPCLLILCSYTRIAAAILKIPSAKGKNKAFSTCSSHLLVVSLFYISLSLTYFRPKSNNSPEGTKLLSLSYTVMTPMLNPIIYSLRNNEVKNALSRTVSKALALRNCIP
Method in brief: as §1

O10A3 C8G = system: T8, O10A3 C8G
T8 sequence (whole entry): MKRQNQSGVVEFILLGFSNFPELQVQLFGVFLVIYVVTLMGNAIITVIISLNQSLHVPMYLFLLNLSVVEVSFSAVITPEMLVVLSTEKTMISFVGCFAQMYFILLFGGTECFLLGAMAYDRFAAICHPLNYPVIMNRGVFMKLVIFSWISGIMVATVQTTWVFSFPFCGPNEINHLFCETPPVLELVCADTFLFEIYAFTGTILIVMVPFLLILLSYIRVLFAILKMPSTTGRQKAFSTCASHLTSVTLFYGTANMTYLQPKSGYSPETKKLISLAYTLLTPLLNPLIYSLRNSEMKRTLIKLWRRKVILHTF
Method in brief: as §1

O10A6 = system: T9, O10A6
T9 sequence (whole entry): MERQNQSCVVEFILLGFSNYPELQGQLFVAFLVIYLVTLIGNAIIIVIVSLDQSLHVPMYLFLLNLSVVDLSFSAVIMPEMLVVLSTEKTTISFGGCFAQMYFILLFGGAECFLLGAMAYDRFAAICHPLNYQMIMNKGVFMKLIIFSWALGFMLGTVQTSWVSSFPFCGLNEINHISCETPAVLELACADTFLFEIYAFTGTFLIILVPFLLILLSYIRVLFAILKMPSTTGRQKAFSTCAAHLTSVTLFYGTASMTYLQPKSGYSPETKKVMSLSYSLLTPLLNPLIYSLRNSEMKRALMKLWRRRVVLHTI
Method in brief: as §1

O10AD G65C = system: T10, O10AD G65C
T10 sequence (whole entry): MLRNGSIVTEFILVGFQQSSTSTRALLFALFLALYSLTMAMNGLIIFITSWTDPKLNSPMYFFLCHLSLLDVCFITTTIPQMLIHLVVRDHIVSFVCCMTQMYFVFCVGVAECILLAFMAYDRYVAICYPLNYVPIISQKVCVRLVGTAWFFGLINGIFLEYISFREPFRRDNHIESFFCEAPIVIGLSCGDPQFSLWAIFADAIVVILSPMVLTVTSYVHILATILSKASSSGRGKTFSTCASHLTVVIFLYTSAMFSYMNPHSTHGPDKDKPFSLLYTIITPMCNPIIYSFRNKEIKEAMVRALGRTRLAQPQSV
Method in brief: as §1

O10D3 V134A R197K = system: T11, O10D3 V134A R197K
T11 sequence (whole entry): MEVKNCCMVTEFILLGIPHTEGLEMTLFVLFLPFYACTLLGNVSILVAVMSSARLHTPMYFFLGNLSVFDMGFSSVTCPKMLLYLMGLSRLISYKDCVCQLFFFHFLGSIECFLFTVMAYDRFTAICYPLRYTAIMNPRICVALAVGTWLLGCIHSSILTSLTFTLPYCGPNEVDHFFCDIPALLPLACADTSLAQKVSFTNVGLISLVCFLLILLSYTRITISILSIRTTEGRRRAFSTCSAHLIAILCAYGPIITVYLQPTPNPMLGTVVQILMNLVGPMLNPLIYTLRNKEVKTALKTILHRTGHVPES
Method in brief: as §1

O10G4 L24P V195E = system: T12, O10G4 L24P V195E
T12 sequence (whole entry): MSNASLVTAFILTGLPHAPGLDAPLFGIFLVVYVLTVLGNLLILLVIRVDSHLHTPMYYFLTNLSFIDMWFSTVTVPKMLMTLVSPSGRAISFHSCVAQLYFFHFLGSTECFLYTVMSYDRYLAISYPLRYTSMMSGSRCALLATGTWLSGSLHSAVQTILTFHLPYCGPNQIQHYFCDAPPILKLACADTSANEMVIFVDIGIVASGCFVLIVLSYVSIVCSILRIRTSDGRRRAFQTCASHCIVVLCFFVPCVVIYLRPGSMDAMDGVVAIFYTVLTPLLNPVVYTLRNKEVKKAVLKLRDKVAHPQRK
Method in brief: as §1

O10G7 A18V P19Q G20A = system: T13, O10G7 A18V P19Q G20A
T13 sequence (whole entry): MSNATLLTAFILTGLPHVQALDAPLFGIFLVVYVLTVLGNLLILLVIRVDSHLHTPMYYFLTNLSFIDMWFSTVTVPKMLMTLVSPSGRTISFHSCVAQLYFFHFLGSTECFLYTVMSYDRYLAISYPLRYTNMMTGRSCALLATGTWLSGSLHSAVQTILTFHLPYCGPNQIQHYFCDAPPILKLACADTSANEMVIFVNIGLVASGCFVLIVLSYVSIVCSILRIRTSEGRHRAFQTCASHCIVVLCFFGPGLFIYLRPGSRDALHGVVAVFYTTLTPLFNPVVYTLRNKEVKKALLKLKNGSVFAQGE
Method in brief: as §1

O10G7 I28V = system: T14, O10G7 I28V
T14 sequence (whole entry): T13 sequence (whole entry) with V18A, Q19P, A20G, I28V
Method in brief: as §1

A0A140T8K0 = system: T15, A0A140T8K0
T15 sequence (whole entry): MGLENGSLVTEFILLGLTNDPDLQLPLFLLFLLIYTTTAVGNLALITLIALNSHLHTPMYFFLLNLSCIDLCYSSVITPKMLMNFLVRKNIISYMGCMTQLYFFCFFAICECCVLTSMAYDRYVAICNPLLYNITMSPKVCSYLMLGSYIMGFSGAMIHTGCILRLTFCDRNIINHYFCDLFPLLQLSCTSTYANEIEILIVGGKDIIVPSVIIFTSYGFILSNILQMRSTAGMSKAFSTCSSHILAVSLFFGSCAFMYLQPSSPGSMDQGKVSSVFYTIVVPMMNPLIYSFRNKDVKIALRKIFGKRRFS
Method in brief: as §1

A0A1L1SVG7 = system: T16, A0A1L1SVG7
T16 sequence (whole entry): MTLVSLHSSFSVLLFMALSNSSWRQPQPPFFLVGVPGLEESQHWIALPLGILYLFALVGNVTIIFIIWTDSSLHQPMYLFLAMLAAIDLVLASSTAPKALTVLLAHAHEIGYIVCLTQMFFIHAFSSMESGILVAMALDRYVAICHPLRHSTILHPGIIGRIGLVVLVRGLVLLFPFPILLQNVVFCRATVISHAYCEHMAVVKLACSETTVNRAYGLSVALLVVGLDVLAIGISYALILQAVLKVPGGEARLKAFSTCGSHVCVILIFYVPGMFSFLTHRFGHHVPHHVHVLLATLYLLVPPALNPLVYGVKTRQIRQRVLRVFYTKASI
Method in brief: as §1

Measured: odorant receptor agonist call

CC(=O)c1nccnc1C
inactive: A0A140T8K4 | A0A6P3DZI2
active: A0A2J8MY22 | A0A2R8ZIW4 | A0A3Q7SVK8 | A0A6P6H1F7

CCCCCCC=CCCC=O
inactive: O10A2 H43R H207R K258T | O10A3 C8G | O10AD G65C | O10D3 V134A R197K | O10G4 L24P V195E | O10G7 A18V P19Q G20A | O10G7 I28V
active: O10A6

Cc1cncc(C)n1
inactive: A0A140T8K4
active: A0A2J8MY22 | A0A2R8ZIW4 | A0A3Q7SVK8 | A0A6P3DZI2 | A0A6P6H1F7

Cc1cnc(C)c(C)n1
active: A0A2J8MY22 | A0A2R8ZIW4 | A0A3Q7SVK8 | A0A6P3DZI2 | A0A6P6H1F7
not listed: A0A140T8K0 | A0A1L1SVG7
inactive: all other assays above

COc1nccnc1C(C)C
active: A0A2J8MY22 | A0A2R8ZIW4 | A0A3Q7SVK8 | A0A6P6H1F7
inactive: A0A140T8K0 | A0A140T8K4 | A0A6P3DZI2

CCCCCOC(=O)CCCCC
inactive: A0A140T8K0 | A0A140T8K4 | A0A1L1SVG7

CCc1nccnc1C(C)=O
inactive: A0A140T8K4 | A0A6P3DZI2
active: A0A2J8MY22 | A0A2R8ZIW4 | A0A3Q7SVK8 | A0A6P6H1F7

Cc1cnccn1
inactive: A0A140T8K4 | A0A6P3DZI2
active: A0A2J8MY22 | A0A2R8ZIW4 | A0A3Q7SVK8 | A0A6P6H1F7
